The source made the active and inactive calls. The rule behind the calls is not given here.
Key:
Format in all cases: cell-based
[1] = target: Putative P2Y purinoceptor 10 (Mus musculus) (UniProt Q8BFU7); assay: Agonist activity at mouse P2Y10 expressed in HEK293 cells co-transfected with AP-TGFalpha/Galphaq/i1 assessed as induction of ectodomain shedding of membrane bound AP-TGFalpha after 1 hr by p-NPP substrate based microplate reader analysis relative to control
In short: (§1)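 Run the same way as the GPR34 shedding assay, but with a mouse P2Y10 expression vector in HEK293 cells alongside AP-TGFα and chimeric Gα. Receptor-specific AP-TGFα release was found by subtracting the empty-vector background. EC50 and Emax came from concentration-response curves. Mean and SEM of 3−8 independent experiments.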

[2] = target: Probable G-protein coupled receptor 34 (Mus musculus) (UniProt Q9R1K6); assay: Agonist activity at mouse GPR34 expressed in HEK293 cells co-transfected with AP-TGFalpha/Galphaq/i1 assessed as induction of ectodomain shedding of membrane bound AP-TGFalpha after 1 hr by p-NPP substrate based microplate reader analysis relative to positive control
Chain of Probable G-protein coupled receptor 34 (Mus musculus) (Q9R1K6 whole entry, the tested form may be a part): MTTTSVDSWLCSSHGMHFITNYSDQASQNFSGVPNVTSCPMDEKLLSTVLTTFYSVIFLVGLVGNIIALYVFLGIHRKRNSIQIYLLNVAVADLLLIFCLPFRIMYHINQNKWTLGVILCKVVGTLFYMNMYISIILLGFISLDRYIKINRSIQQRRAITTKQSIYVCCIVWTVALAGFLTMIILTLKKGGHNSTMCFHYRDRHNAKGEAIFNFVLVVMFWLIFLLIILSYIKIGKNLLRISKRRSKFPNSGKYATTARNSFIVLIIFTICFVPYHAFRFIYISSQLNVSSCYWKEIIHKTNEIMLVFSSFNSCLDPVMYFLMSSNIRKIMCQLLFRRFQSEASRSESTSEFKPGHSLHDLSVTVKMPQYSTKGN
In short: (§2)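 HEK293 cells transiently transfected with AP-TGFα, chimeric Gα and mouse GPR34 vectors, then treated with compound. Empty-vector cells (AP-TGFα plus chimeric Gα) served as background. Receptor-specific AP-TGFα release was taken after subtracting that background, and concentration-response curves gave EC50 and Emax. Mean and SEM of 3−8 independent experiments.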

[3] = target: Probable G-protein coupled receptor 34 (Mus musculus) (UniProt Q9R1K6); assay: Agonist activity at mouse GPR34 expressed in HEK293 cells co-transfected with AP-TGFalpha/Galphaq/i1 assessed as induction of ectodomain shedding of membrane bound AP-TGFalpha after 1 hr by p-NPP substrate based microplate reader analysis relative to control; in short: as §2
[4] = target: Probable G-protein coupled receptor 34 (Mus musculus, UniProt Q9R1K6); assay: Agonist activity at mouse GPR34 expressed in HEK293 cells co-transfected with AP-TGFalpha/Galphaq/i1 assessed as induction of ectodomain shedding of membrane bound AP-TGFalpha after 1 hr by p-NPP substrate based microplate reader analysis; conditions: read-out: EC50; in short: as §2
Chain of Probable G-protein coupled receptor 34 (Q9R1K6 whole entry, the tested form may be a part): as above

[5] = target: Putative P2Y purinoceptor 10 (Mus musculus) (UniProt Q8BFU7); assay: Agonist activity at mouse P2Y10 expressed in HEK293 cells co-transfected with AP-TGFalpha/Galphaq/i1 assessed as induction of ectodomain shedding of membrane bound AP-TGFalpha after 1 hr by p-NPP substrate based microplate reader analysis relative to positive control; in short: as §1
[6] = target: Putative P2Y purinoceptor 10 (Mus musculus, UniProt Q8BFU7); assay: Agonist activity at mouse P2Y10 expressed in HEK293 cells co-transfected with AP-TGFalpha/Galphaq/i1 assessed as induction of ectodomain shedding of membrane bound AP-TGFalpha after 1 hr by p-NPP substrate based microplate reader analysis; in short: as §1
Chain of Putative P2Y purinoceptor 10 (Q8BFU7 whole entry, the tested form may be a part): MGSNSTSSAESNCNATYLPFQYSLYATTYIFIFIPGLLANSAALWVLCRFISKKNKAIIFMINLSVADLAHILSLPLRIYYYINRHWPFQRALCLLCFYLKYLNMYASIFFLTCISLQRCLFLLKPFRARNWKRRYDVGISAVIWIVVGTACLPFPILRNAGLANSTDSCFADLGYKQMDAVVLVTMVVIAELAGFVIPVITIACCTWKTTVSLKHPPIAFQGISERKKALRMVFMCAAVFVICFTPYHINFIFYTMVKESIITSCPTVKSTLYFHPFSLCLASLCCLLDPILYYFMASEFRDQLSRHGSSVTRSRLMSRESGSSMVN

[7] = target: T1, G protein-coupled receptor 34b (Danio rerio, UniProt B0S6P9); assay: Agonist activity at zebrafish GPR34 type b expressed in HEK293 cells co-transfected with AP-TGFalpha/Galphaq/i1 assessed as induction of ectodomain shedding of membrane bound AP-TGFalpha after 1 hr by p-NPP substrate based microplate reader analysis
T1 sequence (B0S6P9 whole entry): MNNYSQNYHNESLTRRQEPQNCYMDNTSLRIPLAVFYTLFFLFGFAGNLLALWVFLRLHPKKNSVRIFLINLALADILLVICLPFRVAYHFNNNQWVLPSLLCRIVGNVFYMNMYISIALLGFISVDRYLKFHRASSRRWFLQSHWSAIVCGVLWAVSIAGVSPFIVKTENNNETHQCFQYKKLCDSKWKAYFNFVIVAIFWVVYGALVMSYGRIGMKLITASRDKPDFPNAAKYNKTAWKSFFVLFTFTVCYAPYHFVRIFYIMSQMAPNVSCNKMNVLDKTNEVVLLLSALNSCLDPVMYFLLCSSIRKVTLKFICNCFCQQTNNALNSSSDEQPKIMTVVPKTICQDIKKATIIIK

[8] = target: T2, G protein-coupled receptor 34a (Danio rerio, UniProt Q6XCC7); assay: Agonist activity at zebrafish GPR34 type a expressed in HEK293 cells co-transfected with AP-TGFalpha/Galphaq/i1 assessed as induction of ectodomain shedding of membrane bound AP-TGFalpha after 1 hr by p-NPP substrate based microplate reader analysis
T2 sequence (Q6XCC7 whole entry): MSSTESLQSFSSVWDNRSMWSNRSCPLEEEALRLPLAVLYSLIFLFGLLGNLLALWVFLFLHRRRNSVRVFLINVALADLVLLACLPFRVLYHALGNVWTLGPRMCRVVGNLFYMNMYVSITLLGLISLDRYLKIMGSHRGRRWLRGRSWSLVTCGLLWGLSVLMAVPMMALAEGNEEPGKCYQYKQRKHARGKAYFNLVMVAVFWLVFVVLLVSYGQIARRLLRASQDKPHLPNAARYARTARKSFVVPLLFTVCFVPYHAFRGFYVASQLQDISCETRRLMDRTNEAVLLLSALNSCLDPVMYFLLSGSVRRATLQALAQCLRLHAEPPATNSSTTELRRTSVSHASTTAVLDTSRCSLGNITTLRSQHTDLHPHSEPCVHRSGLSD

Chain of Putative P2Y purinoceptor 10 (Mus musculus) (Q8BFU7 whole entry, the tested form may be a part): as the sequence (Q8BFU7 whole entry, the tested form may be a part) above

Row | Compound | Emax [1] | fold change (FC) [2] | Emax [3] | EC50 [4] [nM] | fold change (FC) ([5]; filed as agonist) | EC50 [6] [nM] | fold change (FC) ([2]; filed as agonist) | fold change (FC) [5] | EC50 [7] [nM] | EC50 [8] [nM]
1 | CCCCCCCC/C=C\CCCCCCCC(=O)OCCOP(=O)(O)OC[C@H](N)C(=O)O | 10.6% | inactive | inactive | > 3000 | 0.02 | 66 |  |  |  | 
2 | CCCCCCCC/C=C\CCCCCCCC(=O)OC[C@@H](C)OP(=O)(O)OC[C@H](N)C(=O)O | 12.4% |  | 12.8% | 24 | 0.0054 | 250 | 4.8 |  |  | 
3 | CCCCCCCCCCCOc1ccccc1CCC(=O)O[C@@H]1COCCC1OP(=O)(O)OC[C@H](N)C(=O)O (single isomer, unassigned) | 12% |  | 6.4% | 63 | 0.0018 | 840 | 1.3 |  |  | 
4 | CCCCCCCC/C=C\CCCCCCCC(=O)O[C@@H](C)COP(=O)(O)OC[C@H](N)C(=O)O | 11.6% | inactive | inactive | > 3000 | 0.0034 | 390 |  |  |  | 
5 | CCCCCCCC/C=C\CCCCCCCC(=O)OCCCCCOP(=O)(O)OC[C@H](N)C(=O)O | 10.8% |  | 4.6% | 470 | 0.0061 | 240 | 0.076 |  |  | 
6 | N[C@@H](COP(=O)(O)OCCOC(=O)CCc1ccccc1OCc1cccc(Oc2ccccc2)c1)C(=O)O | 20.8% |  | 12.4% | 220 | 0.0013 | 2300 | 0.44 |  |  | 
7 | C[C@H](COP(=O)(O)OC[C@H](N)C(=O)O)OC(=O)CCc1ccccc1OCc1cccc(Oc2ccccc2)c1 | 13.8% |  | 12% | 6.3 | 0.0099 | 170 | 16 |  |  | 
8 | CCCCCCCC/C=C\CCCCCCCC(=O)O[C@H](C)COP(=O)(O)OC[C@H](N)C(=O)O | 11.4% |  | 6.1% | 250 | 0.02 | 79 | 0.22 |  |  | 
9 | CCCCCCCC/C=C\CCCCCCCC(=O)O[C@H](COC)COP(=O)(O)OC[C@H](N)C(=O)O | 2.5% |  | 9.7% | 160 | 0.0088 | 70 | 0.52 |  |  | 
10 | CCCCCCCCCCCOc1ccccc1CCC(=O)O[C@H]1COCC[C@@H]1OP(=O)(O)OC[C@H](N)C(=O)O | 12.4% | inactive | inactive | > 3000 | 0.0085 | 150 |  |  |  | 
11 | CCCCCCCC/C=C\CCCCCCCC(=O)OC[C@H](C)OP(=O)(O)OC[C@H](N)C(=O)O | 11.3% |  | 11.2% | 170 | 0.034 | 37 | 0.56 |  |  | 
12 | CCCCCCCCCCCOc1ccccc1CCC(=O)O[C@H]1CCOC[C@H]1OP(=O)(O)OC[C@H](N)C(=O)O | 3.2% | inactive | inactive | > 3000 | 0.0012 | 420 |  |  |  | 
13 | CCCCCCCCCCCOc1ccccc1CCC(=O)O[C@@H]1CCOC[C@@H]1OP(=O)(O)OC[C@H](N)C(=O)O | 19.3% |  | 8.9% | 220 | 0.00089 | 1300 | 0.61 |  |  | 
14 | CCCCCCCCCCCOc1ccccc1CCC(=O)OC1COCC[C@H]1OP(=O)(O)OC[C@H](N)C(=O)O (single isomer, unassigned) | 11.4% |  | 10% | 2.9 | 0.039 | 26 | 32 |  |  | 
15 | COC[C@H](COC(=O)CCc1ccccc1OCc1cccc(Oc2ccccc2)c1)OP(=O)(O)OC[C@H](N)C(=O)O | inactive |  | 13.5% | 5.7 |  | > 3000 | 21 | inactive |  | 
16 | CCCCCCCC/C=C\CCCCCCCC(=O)OCCCOP(=O)(O)OC[C@H](N)C(=O)O | 13.7% |  | 6.2% | 540 | 0.11 | 20 | 0.12 |  |  | 
17 | CCOC[C@H](COC(=O)CCc1ccccc1OCc1cccc(Oc2ccccc2)c1)OP(=O)(O)OC[C@H](N)C(=O)O |  |  |  | 5 |  | > 3000 |  |  | 1200 | > 3000
18 | CCCCCCCC/C=C\CCCCCCCC(=O)OC[C@@H](COCC)OP(=O)(O)OC[C@H](N)C(=O)O | inactive |  | 12.3% | 3.5 |  | > 3000 | 29 | inactive |  | 
19 | CCCCCCCC/C=C\CCCCCCCC(=O)OCCCCOP(=O)(O)OC[C@H](N)C(=O)O | 13.1% |  | 4.4% | 320 | 0.029 | 53 | 0.12 |  |  | 
20 | CCCCCCCCCCCOc1ccccc1CCC(=O)OCCOP(=O)(O)OC[C@H](N)C(=O)O | 12.7% |  | 4.8% | 330 | 0.32 | 5.7 | 0.12 |  |  | 
21 | C[C@H](COC(=O)CCc1ccccc1OCc1cccc(Oc2ccccc2)c1)OP(=O)(O)OC[C@H](N)C(=O)O | 13.2% |  | 12.4% | 9 | 0.0056 | 290 | 11 |  |  | 
22 | CCCCCCCC/C=C\CCCCCCCC(=O)OC[C@@H](COC)OP(=O)(O)OC[C@H](N)C(=O)O | inactive |  | 12.9% | 11 |  | > 3000 | 12 | inactive |  | 
23 | CCCCCCCC/C=C\CCCCCCCC(=O)OC[C@@H](COCCC)OP(=O)(O)OC[C@H](N)C(=O)O | inactive |  | 12.2% | 6.1 |  | > 3000 | 17 | inactive |  | 
24 | CCCCCCCCCCCOc1ccccc1CCC(=O)OC1COCCC1OP(=O)(O)OC[C@H](N)C(=O)O (single isomer, unassigned) | 8.6% |  | 3.7% | 340 | 0.00079 | 1300 | 0.1 |  |  | 
25 | CCCCCCCC/C=C\CCCCCCCC(=O)OC[C@@H](COCc1ccccc1)OP(=O)(O)OC[C@H](N)C(=O)O | 7.3% |  | 9.6% | 880 | 0.00075 | 1400 | 0.13 |  |  | 
26 | C#CCOC[C@H](COC(=O)CCCCCCC/C=C\CCCCCCCC)OP(=O)(O)OC[C@H](N)C(=O)O | 3.2% |  | 12.6% | 12 | 0.00074 | 420 | 10 |  |  | 
27 | CCCCCCCC/C=C\CCCCCCCC(=O)OC[C@H](COC)OP(=O)(O)OC[C@H](N)C(=O)O | inactive |  | 7.5% | 620 |  | > 3000 | 0.13 | inactive |  | 

Reference: ChEMBL document CHEMBL4725358 (J Med Chem, 2020)
